Test results from ChEMBL document CHEMBL1156708, “Enamines as novel antibacterials and their structure-activity relationships” (2008).
In brackets after ≈: the same amount, converted by molar mass.

Experiments:
Type in all cases: functional
Trichophyton rubrum = experiment: Antifungal activity against Trichophyton rubrum ATCC 10218 after 48 hrs by MTT assay; conditions: ATCC 10218, 48 h
Method in brief: (§1)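 MIC determined by serial dilution in RPMI-1640 medium in microtitration plates, compounds from 50 mg/mL DMSO stock. Fungal suspension about 10⁵ cfu/mL, incubated at 37 °C for 48 h. Visual MIC reading followed by addition of PBS with 2 mg MTT/mL; OD at 550 nm measured after 12 h at room temperature.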

Staphylococcus aureus = experiment: Antibacterial activity against Staphylococcus aureus ATCC 6538 after 24 hrs by MTT assay; conditions: ATCC 6538, 24 h
Method in brief: (§2)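 Broth microdilution MIC in MH medium; compounds from 50 mg/mL DMSO stock serially diluted in medium in microtitration plates. Inoculum about 10⁵ cfu/mL; incubated at 37 °C for 24 h. MIC read visually, then PBS containing 2 mg MTT/mL added per well; after 12 h further incubation at room temperature, OD read at 550 nm.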

Candida albicans = experiment: Antifungal activity against Candida albicans ATCC 10231 after 48 hrs by MTT assay; conditions: ATCC 10231, 48 h; method in brief: as §1
Bacillus subtilis = experiment: Antibacterial activity against Bacillus subtilis ATCC 6633 after 24 hrs by MTT assay; conditions: ATCC 6633, 24 h; method in brief: as §2
Pseudomonas fluorescens = experiment: Antibacterial activity against Pseudomonas fluorescens ATCC 13525 after 24 hrs by MTT assay; conditions: ATCC 13525, 24 h; method in brief: as §2
Aspergillus niger = experiment: Antifungal activity against Aspergillus niger ATCC 16404 after 48 hrs by MTT assay; conditions: ATCC 16404, 48 h; method in brief: as §1
Escherichia coli = experiment: Antibacterial activity against Escherichia coli ATCC 35218 after 24 hrs by MTT assay; conditions: ATCC 35218, 24 h; method in brief: as §2

Row | Structure (SMILES) | MIC (Trichophyton rubrum) | MIC (Staphylococcus aureus) | MIC (Candida albicans) | MIC (Bacillus subtilis) | MIC (Pseudomonas fluorescens) | MIC (Aspergillus niger) | MIC (Escherichia coli)
1 | CCOC(=O)/C(=C/Nc1ccc(F)cc1)c1ccc(Cl)cc1 | > 50 mg/L | 35.6 mg/L (≈ 111 µM) | > 50 mg/L | > 50 mg/L | > 50 mg/L | > 50 mg/L | > 50 mg/L
2 | CCOC(=O)/C(=C\Nc1ccc(O)cc1)c1ccc(Cl)cc1 | > 50 mg/L | 44.9 mg/L (≈ 141 µM) | > 50 mg/L | > 50 mg/L | 13.1 mg/L (≈ 41.2 µM) | > 50 mg/L | 38.9 mg/L (≈ 122 µM)
3 | CCOC(=O)/C(=C\Nc1ccc(F)cc1F)c1ccc(Cl)cc1 | > 50 mg/L | > 50 mg/L | > 50 mg/L | > 50 mg/L | > 50 mg/L | > 50 mg/L | 47.3 mg/L (≈ 140 µM)
4 | CCOC(=O)/C(=C\Nc1cc(OC)cc(OC)c1)c1ccc(Cl)cc1 | > 50 mg/L | > 50 mg/L | > 50 mg/L | > 50 mg/L | 36.3 mg/L (≈ 100 µM) | > 50 mg/L | > 50 mg/L
5 | CCOC(=O)/C(=C/Nc1ccc(F)cc1F)c1ccc(Cl)cc1 | > 50 mg/L | 40.9 mg/L (≈ 121 µM) | > 50 mg/L | > 50 mg/L | > 50 mg/L | > 50 mg/L | 48 mg/L (≈ 142 µM)
6 | NC[C@H]1O[C@H](O[C@H]2[C@H](O)[C@@H](O[C@H]3O[C@H](CO)[C@@H](O)[C@H](N)[C@H]3O)[C@H](N)C[C@@H]2N)[C@H](O)[C@@H](O)[C@@H]1O [KANAMYCIN] | – | 1 mg/L (≈ 2.06 µM) | – | 0.39 mg/L (≈ 0.805 µM) | 3.9 mg/L (≈ 8.05 µM) | – | 3.9 mg/L (≈ 8.05 µM)
7 | CCOC(=O)/C(=C/Nc1cc(Br)c(OCc2ccccc2)c(Br)c1)c1ccc(Cl)cc1 | > 50 mg/L | 3.4 mg/L (≈ 6.01 µM) | > 50 mg/L | > 50 mg/L | 8.5 mg/L (≈ 15 µM) | > 50 mg/L | > 50 mg/L
8 | CCOC(=O)/C(=C\Nc1ccc(Br)cc1Br)c1ccc(Cl)cc1 | > 50 mg/L | 32.1 mg/L (≈ 69.8 µM) | > 50 mg/L | > 50 mg/L | 23.8 mg/L (≈ 51.8 µM) | > 50 mg/L | > 50 mg/L
9 | CCOC(=O)/C(=C/N1CCCc2ccccc21)c1ccc(Cl)cc1 | > 50 mg/L | > 50 mg/L | > 50 mg/L | > 50 mg/L | 38.5 mg/L (≈ 113 µM) | > 50 mg/L | > 50 mg/L
10 | CCOC(=O)/C(=C/Nc1ccc(Br)cc1Br)c1ccc(Cl)cc1 | > 50 mg/L | 8.2 mg/L (≈ 17.8 µM) | > 50 mg/L | > 50 mg/L | 4.5 mg/L (≈ 9.79 µM) | > 50 mg/L | > 50 mg/L
11 | CCOC(=O)/C(=C\Nc1cc(Br)c(OCc2ccccc2)c(Br)c1)c1ccc(Cl)cc1 | > 50 mg/L | > 50 mg/L | > 50 mg/L | > 50 mg/L | > 50 mg/L | > 50 mg/L | > 50 mg/L
12 | CCOC(=O)/C(=C\Nc1cc(Br)c(OC)c(Br)c1)c1ccc(Cl)cc1 | > 50 mg/L | 47.7 mg/L (≈ 97.4 µM) | > 50 mg/L | 43.3 mg/L (≈ 88.4 µM) | 48.1 mg/L (≈ 98.2 µM) | > 50 mg/L | 48.6 mg/L (≈ 99.3 µM)
13 | CCOC(=O)/C(=C\Nc1ccc(F)cc1)c1ccc(Cl)cc1 | > 50 mg/L | > 50 mg/L | > 50 mg/L | 49.8 mg/L (≈ 156 µM) | > 50 mg/L | > 50 mg/L | 43.4 mg/L (≈ 136 µM)
14 | CCOC(=O)/C(=C/Nc1cc(Br)c(OC)c(Br)c1)c1ccc(Cl)cc1 | > 50 mg/L | 2.2 mg/L (≈ 4.49 µM) | > 50 mg/L | > 50 mg/L | 6.1 mg/L (≈ 12.5 µM) | > 50 mg/L | > 50 mg/L
15 | CCOC(=O)/C(=C/Nc1ccc(O)cc1)c1ccc(Cl)cc1 | > 50 mg/L | 0.5 mg/L (≈ 1.57 µM) | > 50 mg/L | > 50 mg/L | 1.5 mg/L (≈ 4.72 µM) | > 50 mg/L | > 50 mg/L
16 | CCOC(=O)/C(=C/Nc1cc(OC)cc(OC)c1)c1ccc(Cl)cc1 | > 50 mg/L | 0.9 mg/L (≈ 2.49 µM) | > 50 mg/L | > 50 mg/L | 1.6 mg/L (≈ 4.42 µM) | > 50 mg/L | > 50 mg/L
17 | CC1(C)S[C@@H]2[C@H](NC(=O)Cc3ccccc3)C(=O)N2[C@H]1C(=O)O [PENICILLIN G] | – | 2 mg/L (≈ 5.98 µM) | – | 0.78 mg/L (≈ 2.33 µM) | – | – | –
18 | CC(=O)N1CCN(c2ccc(OCC3COC(Cn4ccnc4)(c4ccc(Cl)cc4Cl)O3)cc2)CC1 (stereo unspecified) [KETOCONAZOLE] | 3.9 mg/L (≈ 7.34 µM) | – | 3.9 mg/L (≈ 7.34 µM) | – | – | 7.8 mg/L (≈ 14.7 µM) | –
19 | CCOC(=O)/C(=C/Nc1ccccc1F)c1ccc(Cl)cc1 | > 50 mg/L | 41.2 mg/L (≈ 129 µM) | > 50 mg/L | > 50 mg/L | > 50 mg/L | > 50 mg/L | > 50 mg/L
20 | CCOC(=O)/C(=C/Nc1ccc(Cl)cc1Cl)c1ccc(Cl)cc1 | > 50 mg/L | 12.3 mg/L (≈ 33.2 µM) | > 50 mg/L | > 50 mg/L | 7.1 mg/L (≈ 19.2 µM) | > 50 mg/L | > 50 mg/L
21 | CCOC(=O)/C(=C/Nc1cc(F)cc(F)c1)c1ccc(Cl)cc1 | > 50 mg/L | 1.9 mg/L (≈ 5.63 µM) | > 50 mg/L | 48.2 mg/L (≈ 143 µM) | 31.5 mg/L (≈ 93.3 µM) | > 50 mg/L | 13.5 mg/L (≈ 40 µM)
22 | CCOC(=O)/C(=C/Nc1cc(Cl)cc(Cl)c1)c1ccc(Cl)cc1 | > 50 mg/L | 1.1 mg/L (≈ 2.97 µM) | > 50 mg/L | > 50 mg/L | 25.7 mg/L (≈ 69.3 µM) | > 50 mg/L | > 50 mg/L
23 | CCOC(=O)/C(=C\Nc1ccccc1F)c1ccc(Cl)cc1 | > 50 mg/L | > 50 mg/L | > 50 mg/L | 46.6 mg/L (≈ 146 µM) | 46 mg/L (≈ 144 µM) | > 50 mg/L | > 50 mg/L
24 | CCOC(=O)/C(=C\Nc1ccc(Cl)cc1Cl)c1ccc(Cl)cc1 | > 50 mg/L | > 50 mg/L | > 50 mg/L | > 50 mg/L | > 50 mg/L | > 50 mg/L | > 50 mg/L
25 | CCOC(=O)/C(=C\Nc1cc(Cl)cc(Cl)c1)c1ccc(Cl)cc1 | > 50 mg/L | > 50 mg/L | > 50 mg/L | > 50 mg/L | > 50 mg/L | > 50 mg/L | > 50 mg/L
26 | CCOC(=O)/C(=C\Nc1cc(Br)c(O)c(Br)c1)c1ccc(Cl)cc1 | > 50 mg/L | 33.5 mg/L (≈ 70.4 µM) | > 50 mg/L | > 50 mg/L | > 50 mg/L | > 50 mg/L | > 50 mg/L
27 | CCOC(=O)/C(=C\Nc1cc(F)cc(F)c1)c1ccc(Cl)cc1 | > 50 mg/L | > 50 mg/L | > 50 mg/L | > 50 mg/L | > 50 mg/L | > 50 mg/L | > 50 mg/L
28 | CCOC(=O)/C(=C/N1CCCc2ccccc21)c1ccc(OC)cc1 | > 50 mg/L | > 50 mg/L | > 50 mg/L | > 50 mg/L | 41.5 mg/L (≈ 123 µM) | > 50 mg/L | > 50 mg/L
29 | CCOC(=O)/C(=C/Nc1cc(Br)c(O)c(Br)c1)c1ccc(Cl)cc1 | > 50 mg/L | 1 mg/L (≈ 2.1 µM) | > 50 mg/L | > 50 mg/L | 3.7 mg/L (≈ 7.78 µM) | > 50 mg/L | > 50 mg/L
